Experimental data from publication PMC9590589 (RSC Advances, 2022).

Legend:
Type in all cases: cell-based
MDA-MB231 (breast) cells = assay: MTT cytotoxicity assay, MDA-MB231; details: Homo sapiens, MDA-MB-231, 24 h, read-out: Cytotoxic activity, IC50, MDA-MB231
Procedure, shortened: (§1)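 Cells grown in DMEM/F12 with 10% FBS, penicillin (100 U mL−1) and streptomycin (100 μg mL−1) at 37 °C, 5% CO2, and passaged twice weekly by trypsinization. Seeded at 5 × 10^3 cells per well for 24 h, then exposed to a range of test compound concentrations for 24 h. MTT (5 mg mL−1 stock) added for 2 h, supernatant removed, formazan dissolved in DMSO, absorbance read at 540 nm, and IC50 calculated. Controls: doxorubicin (positive) and 0.75% DMSO (negative).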

[1] = test system: MDA-MB231, Huh-7, KKU-100 and normal human dermal fibroblast (NHDF) cell lines; assay: MTT cytotoxicity assay, all cell lines; details: 24 h, read-out: IC50 values against all the cell lines
Procedure, shortened: as §1

[2] = test system: KKU-100 (cholangiocarcinoma) cells; assay: MTT cytotoxicity assay, KKU-100; details: Homo sapiens, KKU100, 24 h, read-out: Cytotoxic activity, IC50, KKU-100
Procedure, shortened: as §1

[3] = test system: Huh-7 (hepatocellular carcinoma) cells; assay: MTT cytotoxicity assay, Huh-7; details: Homo sapiens, Huh-7, 24 h, read-out: Cytotoxic activity, IC50, Huh-7
Procedure, shortened: as §1

[4] = MTT cytotoxicity assay, NHDF; details: human, normal human dermal fibroblasts (NHDF)
Procedure, shortened: as §1

Structure (SMILES) | IC50 (MDA-MB231 (breast) cells) [µM] | IC50 [1] [µM] | IC50 [2] [µM] | IC50 [3] [µM] | IC50 at 24 h [4] [µM]
CC(C)=CCOc1ccc(-c2coc3cc(OCC=C(C)C)cc(O)c3c2=O)cc1 [Compound 9, 7,4′-di-O-prenylgenistein] | > 100 | > 100 | > 100 | > 100 | > 100
COc1cccc2c1C(=O)c1c(O)c3c(c(O)c1C2=O)C[C@@](O)(C(=O)CO)C[C@@H]3O[C@H]1C[C@H](N)[C@H](O)[C@H](C)O1 [Doxorubicin, reference compound] |  |  | 1.9 |  | 5
